Assay results taken from ChEMBL document CHEMBL4043283, “Discovery and Preclinical Development of IIIM-290, an Orally Active Potent Cyclin-Dependent Kinase Inhibitor” (J Med Chem, 2018).

How the values were obtained:
[1] = system: PC-3; assay: Growth inhibition of human PC3 cells at 10 uM after 48 hrs by MTT assay relative to control; format: functional; conditions: PC-3, 48 h, read-out: GI
Method in brief: (§1)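 Single-concentration primary screen at 10 μM by MTT assay. Cells were NCI-sourced cancer lines grown in appropriate medium at 37 °C, 95% humidity, 5% CO2. Growth inhibition is expressed relative to control.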

[2] = system: Caco-2; assay: Growth inhibition of human Caco2 cells at 10 uM after 48 hrs by MTT assay relative to control; format: functional; conditions: Caco-2, 48 h, read-out: GI; method in brief: as §1
[3] = molecular target: CDK2/Cyclin A2 (Homo sapiens) (UniProt P24941+P20248); assay: Inhibition of CDK2/cyclin A (unknown origin) at 0.5 uM using histone H1 as substrate after 30 mins in presence of [33P]-gamma-ATP by filter binding assay relative to control; format: protein-complex assay
[4] = molecular target: CDK9/cyclin T1 (Homo sapiens) (UniProt O60563+P50750); assay: Inhibition of CDK9/cyclin T1 (unknown origin) at 0.5 uM using YSPTSPSYSPTSPSYSPTSPKKK as substrate after 30 mins in presence of [33P]-gamma-ATP by filter binding assay relative to control; format: protein-complex assay
[5] = system: MIA PaCa-2; assay: Growth inhibition of human MIAPaCa2 cells at 10 uM after 48 hrs by MTT assay relative to control; format: functional; conditions: MIA PaCa-2, 48 h, read-out: GI; method in brief: as §1
[6] = system: MCF7; assay: Growth inhibition of human MCF7 cells at 10 uM after 48 hrs by MTT assay relative to control; format: functional; conditions: MCF7, 48 h, read-out: GI; method in brief: as §1
[7] = system: HL-60; assay: Growth inhibition of human HL60 cells at 10 uM after 48 hrs by MTT assay relative to control; format: functional; conditions: HL-60, 48 h, read-out: GI; method in brief: as §1

SMILES	inhibition of growth at 10 µM [1] [%]	inhibition of growth at 10 µM [2] [%]	inhibition [3] [%]	inhibition [4] [%]	inhibition of growth at 10 µM [5] [%]	inhibition of growth at 10 µM [6] [%]	inhibition of growth at 10 µM [7] [%]
Cc1oc2c([C@H]3CCN(C)C[C@H]3O)c(O)cc(O)c2c(=O)c1C(O)c1c(Cl)cccc1Cl (stereo partly specified)	0	24	0	0	0	33	14
Cc1oc2c([C@H]3CCN(C)C[C@H]3O)c(O)cc(O)c2c(=O)c1C(O)c1ccccc1Br (stereo partly specified)	45	7	0	29	10	21	52
Cc1cc(=O)c2c(O)cc(OCc3ccco3)c([C@H]3CCN(C)C[C@H]3O)c2o1	14	17	7	8	7	6	32
Cc1cc(=O)c2c(O)cc(OC/C=C/c3ccccc3)c([C@H]3CCN(C)C[C@H]3O)c2o1	18	9	7	8	11	7	21
Cc1cc(=O)c2c(O)c(CN3CCC(Cc4ccccc4)CC3)c(O)c([C@H]3CCN(C)C[C@H]3O)c2o1	16	21	4	0	18	17	28
Cc1cc(=O)c2c(O)c(CN3CCCCC3)c(O)c([C@H]3CCN(C)C[C@H]3O)c2o1	14	22	10	10	14	15	32
COc1ccc(COc2cc(O)c3c(=O)cc(C)oc3c2[C@H]2CCN(C)C[C@H]2O)cc1	35	8	10	0	15	16	23
Cc1cc(=O)c2c(O)c(CN3CCCC3)c(O)c([C@H]3CCN(C)C[C@H]3O)c2o1	10	22	7	5	28	12	38
Cc1cc(=O)c2c(O)c(CN3CC(O)CC3C(=O)O)c(O)c([C@H]3CCN(C)C[C@H]3O)c2o1 (stereo partly specified)	0	19	10	8	23	25	28
Cc1cc(=O)c2c(O)cc(OCc3ccccc3)c([C@H]3CCN(C)C[C@H]3O)c2o1	41	18	10	0	14	1	24
Cc1cc(=O)c2c(O)c(CN3CCC(N4CCCCC4)CC3)c(O)c([C@H]3CCN(C)C[C@H]3O)c2o1	17	31	10	5	23	25	34
Cc1cc(=O)c2c(O)cc(OCc3ccc(Br)cc3)c([C@H]3CCN(C)C[C@H]3O)c2o1	17	13	0	0	13	14	27
Cc1oc2c([C@H]3CCN(C)C[C@H]3O)c(O)cc(O)c2c(=O)c1C(O)c1csc([N+](=O)[O-])c1 (stereo partly specified)	0	3	7	0	41	20	45
CCCCCCCCCC/C=C/c1c(C)oc2c([C@H]3CCN(C)C[C@H]3O)c(O)cc(O)c2c1=O	0	10	5	11	4	7	9
Cc1oc2c([C@H]3CCN(C)C[C@H]3O)c(O)cc(O)c2c(=O)c1C(O)c1cccc(Cl)c1 (stereo partly specified)	31	4	0	4	2	5	22
CCN(CC)Cc1c(O)c([C@H]2CCN(C)C[C@H]2O)c2oc(C)cc(=O)c2c1O	2	17	0	4	27	24	47
Cc1cc(=O)c2c(O)c(CN3CCCC3CO)c(O)c([C@H]3CCN(C)C[C@H]3O)c2o1 (stereo partly specified)	15	19	0	5	13	22	33
Cc1oc2c([C@H]3CCN(C)C[C@H]3O)c(O)cc(O)c2c(=O)c1C(O)c1cc(F)cc(F)c1 (stereo partly specified)	0	10	2	10	6	25	30
CCOC(=O)N1CCN(Cc2c(O)c([C@H]3CCN(C)C[C@H]3O)c3oc(C)cc(=O)c3c2O)CC1	1	18	5	0	4	31	16
Cc1oc2c([C@H]3CCN(C)C[C@H]3O)c(O)cc(O)c2c(=O)c1C(O)c1ccc(F)c(Br)c1 (stereo partly specified)	72	6	2	2	9	14	25
Cc1cc(=O)c2c(O)c(CN3CCN(C)CC3)c(O)c([C@H]3CCN(C)C[C@H]3O)c2o1	0	30	0	2	6	10	15
COc1ccc(C(O)c2c(C)oc3c([C@H]4CCN(C)C[C@H]4O)c(O)cc(O)c3c2=O)cc1Br (stereo partly specified)	0	0	3	0	3	41	23
Cc1cc(=O)c2c(O)cc(O)c([C@H]3CCN(C)C[C@H]3OC(=O)c3ccco3)c2o1	23	33	10	0	13	20	22
CCOc1ccc(Br)c(C(O)c2c(C)oc3c([C@H]4CCN(C)C[C@H]4O)c(O)cc(O)c3c2=O)c1 (stereo partly specified)	0	5	0	2	4	9	2
Cc1cc(=O)c2c(O)c(CN3CCN(C(=O)OC(C)(C)C)CC3)c(O)c([C@H]3CCN(C)C[C@H]3O)c2o1	1	21	2	0	6	16	13
Cc1oc2c([C@H]3CCN(C)C[C@H]3O)c(O)cc(O)c2c(=O)c1C(O)c1ccc(Cl)cc1 (stereo partly specified)	41	3	0	0	15	6	2
Cc1cc(=O)c2c(O)c(CN(C)CC(=O)O)c(O)c([C@H]3CCN(C)C[C@H]3O)c2o1	20	18	0	0	16	27	23
Cc1oc2c([C@H]3CCN(C)C[C@H]3O)c(O)cc(O)c2c(=O)c1C(O)c1c(F)cccc1Cl (stereo partly specified)	0	18	0	0	41	41	49
